Experimental findings from ChEMBL document CHEMBL4118256, “Second Generation of Mannich Base-Type Derivatives with in Vivo Activity against Trypanosoma cruzi” (J Med Chem, 2018) are described below.

In series [1] the test system is Vero. Nature of the series: Cytotoxicity against African green monkey Vero cells assessed as reduction in cell viability after 72 hrs by resazurin dye based assay. As to conditions: Chlorocebus sabaeus. In a few lines: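 Vero monkey kidney cells grown at 37 °C, 5 % CO2, in RPMI with 10 % heat-inactivated FBS. Seeded at 1.25 × 10^4 mL-1 with compound at 1000 to 1 µM (DMSO 0.01 % v/v). After 48 h, resazurin added for a further 24 h, then SDS. Absorbance read at 570/600 nm. IC50 from triplicates in four separate determinations.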
A general note: Alamar Blue is a resazurin reagent that responds to reducing activity.

Series [2] deals with Trypanosoma cruzi. The series is described as follows: Trypanocidal activity against Trypanosoma cruzi TINF/CH/1956/Tulahuen DTU 6 epimastigotes after 48 hrs by resazurin dye based assay. The note with it: TINF/CH/1956/Tulahuen DTU 6, 48 h. The format is functional, organism-based. In outline: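 Exponential-phase epimastigotes were seeded at 5×10^5 mL^-1 with compounds at 100–0.2 µM (DMSO 0.01% v/v) at 28 °C. After 48 h, resazurin was added for another 24 h. SDS was then added and absorbance read at 570 and 600 nm.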

The subject of series [3] is Trypanosoma cruzi. The series is described as follows: Induction of mitochondrial membrane potential disruption in Trypanosoma cruzi MHOM/Pe/2011/Arequipa DTU 5 epimastigotes assessed as inhibition of DNA replication and RNA synthesis at IC25 after 72 hrs by acridine orange staining based flow cytometry relative to control. The format is functional. In outline:
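Arequipa epimastigotes were exposed for 72 h at IC25. DNA/RNA content was measured as acridine orange fluorescence by flow cytometry and compared with untreated control.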

The subject of series [4] is Trypanosoma cruzi. The series is described as follows: Trypanocidal activity against Trypanosoma cruzi TINF/CH/1956/Tulahuen DTU 6 amastigotes infected in African green monkey Vero cells after 72 hrs by Giemsa-staining based microscopic assay. Format: functional, organism-based. As to conditions: TINF/CH/1956/Tulahuen DTU 6, Vero. In outline: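 Vero cells were seeded at 1×10^4/well on coverslips. After 24 h they were infected with culture-derived trypomastigotes (MOI 1:10, 24 h), then washed. Compounds were added at 100–0.2 µM (DMSO 0.01% v/v) for 72 h at 37 °C, 5% CO2. Slides were methanol-fixed and Giemsa-stained; amastigotes and infected cells were counted over 500 host cells. IC50 was derived by curve fitting; triplicate wells, four separate determinations.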

Series [5] is described as follows: Selectivity index, ratio of IC50 for African green monkey Vero cells to IC50 for Trypanosoma cruzi TINF/CH/1956/Tulahuen DTU 6 amastigotes infected in African green monkey Vero cells. Format: toxicity. The note with it: read-out: Ratio IC50. In outline: (§1)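 SI is Vero IC50 divided by the IC50 for the stated parasite form. For Vero cytotoxicity, cells were seeded at 1.25×10^4 mL^-1 with compounds at 1000–1 µM, incubated 48 h, then given resazurin for a further 24 h (72 h total), with absorbance read at 570/600 nm. Triplicate, four determinations.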

A short description of series [6]: Selectivity index, ratio of IC50 for African green monkey Vero cells to IC50 for Trypanosoma cruzi TINF/CH/1956/Tulahuen DTU 6 trypamastigotes derived from infected Balb/c albino mouse. As to conditions: read-out: Ratio IC50. The format is toxicity. In a few lines: as §1
Series [7] can be described thus: Selectivity index, ratio of IC50 for African green monkey Vero cells to IC50 for Trypanosoma cruzi MHOM/Pe/2011/Arequipa DTU 5 trypamastigotes derived from infected Balb/c albino mouse. Format: toxicity. The note with it: read-out: Ratio IC50. In a few lines: as §1
The test system of series [8] is Mus musculus. The series is described as follows: Hepatotoxicity in Balb/c mouse infected with Trypanosoma cruzi MHOM/Pe/2011/Arequipa DTU 5 trypamastigotes assessed as change in total bilirubin level at […], po once daily for 5 consecutive days starting from day 75 post infection measured on day 127 post infection by biochemical analysis relative to control. Format: toxicity, organism-based. As to conditions: in vivo.

The subject of series [9] is Trypanosoma cruzi. The series is described as follows: Antitrypanosomal activity against Trypanosoma cruzi MHOM/Pe/2011/Arequipa DTU 5 trypamastigotes infected in Balb/c mouse assessed as reduction in splenomegaly at 100 mg/kg, po once daily for 5 consecutive days starting from day 75 post infection measured on day 127 post infection relative to control. Format: functional.

The nature of series [10]: Selectivity index, ratio of IC50 for African green monkey Vero cells to IC50 for Trypanosoma cruzi IRHOD/CO/2008/SN3 DTU 1 epimastigotes. The format is toxicity. As to conditions: read-out: Ratio IC50. In outline: as §1
Series [11] concerns Trypanosoma cruzi. The series is described as follows: Antitrypanosomal activity against Trypanosoma cruzi MHOM/Pe/2011/Arequipa DTU 5 trypamastigotes infected in Balb/c mouse assessed as reduction in Ig-G level in serum at 100 mg/kg, po pretreated once daily for 5 consecutive days starting from day 10 post infection followed by cyclophosphamide-induced immunosuppression on day 100 post infection every 4 days for a maximum of 3 doses measured on day 127 post infection by ELISA. Format: functional, organism-based.

The nature of series [12]: Selectivity index, ratio of IC50 for African green monkey Vero cells to IC50 for Trypanosoma cruzi MHOM/Pe/2011/Arequipa DTU 5 amastigotes infected in African green monkey Vero cells. Format: toxicity. As to conditions: read-out: Ratio IC50. In outline:
as §1

The test system of series [13] is Mus musculus. The series is described as follows: Toxicity in Balb/c mouse assessed as reduction in body mass at […], po once daily for 5 consecutive days starting from day 75 post infection relative to control. The format is organism-based. Also on record: scale not given: the % may be the effect or the level left. As to conditions: in vivo. In outline:
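Infected female BALB/c mice, six per group, received oral doses of 20 mg·kg^-1/day for 5 consecutive days (total 100 mg·kg^-1) in 5% DMSO/0.5% HPMC vehicle, from day 10 or day 75 pi. Body mass and deaths were monitored during and after treatment.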

Series [14] relates to Trypanosoma cruzi. Nature of the series: Antitrypanosomal activity against Trypanosoma cruzi MHOM/Pe/2011/Arequipa DTU 5 trypamastigotes infected in Balb/c mouse assessed as reduction in splenomegaly at 100 mg/kg, po once daily for 5 consecutive days starting from day 10 post infection measured on day 127 post infection relative to control. The format is functional.
Series [15] deals with Superoxide dismutase [Cu-Zn] (Homo sapiens, UniProt P00441). The series is described as follows: Inhibition of human erythrocyte CuZn-SOD by UV-Visible spectrophotometric method. In outline:
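SOD activity of parasite Fe-SOD and human CuZn-SOD was measured spectrophotometrically by the Beyer and Fridovich method, with compounds at 1–100 µM. Values are averages of three rate determinations; IC50 was obtained by linear regression and differences were tested by Newman-Keuls.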

The nature of series [16]: Selectivity index, ratio of IC50 for African green monkey Vero cells to IC50 for Trypanosoma cruzi IRHOD/CO/2008/SN3 DTU 1 trypamastigotes derived from infected Balb/c albino mouse. As to conditions: read-out: Ratio IC50. The format is toxicity. In outline: as §1
Series [17] concerns Mus musculus. Nature of the series: Cardiotoxicity in Balb/c mouse infected with Trypanosoma cruzi MHOM/Pe/2011/Arequipa DTU 5 trypamastigotes assessed as change in serum LDH level at 100 mg/kg, po once daily for 5 consecutive days starting from day 10 post infection measured on day 127 post infection by biochemical analysis relative to control. The format is toxicity, organism-based. The note with it: in vivo.

The subject of series [18] is Mus musculus. Nature of the series: Hepatotoxicity in Balb/c mouse infected with Trypanosoma cruzi MHOM/Pe/2011/Arequipa DTU 5 trypamastigotes assessed as change in alkaline phosphatase level at 100 mg/kg, po once daily for 5 consecutive days starting from day 10 post infection measured on day 127 post infection by biochemical analysis relative to control. The format is toxicity, organism-based. As to conditions: in vivo.

Series [19] in a line: Selectivity index, ratio of IC50 for African green monkey Vero cells to IC50 for Trypanosoma cruzi MHOM/Pe/2011/Arequipa DTU 5 epimastigotes. The format is toxicity. The note with it: read-out: Ratio IC50. In a few lines:
as §1

Series [20] in a line: Selectivity index, ratio of IC50 for African green monkey Vero cells to IC50 for Trypanosoma cruzi TINF/CH/1956/Tulahuen DTU 6 epimastigotes. Format: toxicity. The note with it: read-out: Ratio IC50. In outline: as §1
For series [21], the system named is Trypanosoma cruzi. The series is described as follows: Antitrypanosomal activity against Trypanosoma cruzi MHOM/Pe/2011/Arequipa DTU 5 trypamastigotes infected in Balb/c mouse assessed as reduction in Ig-G level in serum at 100 mg/kg, po once daily for 5 consecutive days starting from day 75 post infection measured on day 81 post infection by ELISA. Format: functional, organism-based.

Activity calls are given as the source filed them. No cut-off for these calls is given here.

Chain of Superoxide dismutase [Cu-Zn] (P00441 whole entry): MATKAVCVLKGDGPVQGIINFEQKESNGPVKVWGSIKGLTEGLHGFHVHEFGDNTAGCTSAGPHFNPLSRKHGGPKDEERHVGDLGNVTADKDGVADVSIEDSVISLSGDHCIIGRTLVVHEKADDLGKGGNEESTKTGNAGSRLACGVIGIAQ

`O=C(Cn1ccnc1[N+](=O)[O-])NCc1ccccc1` [BENZNIDAZOLE]: the IC50 was 23.2 µM in [1], 19.7 µM in series [2] and 10 µM in series [4]. In series [3], the “inhibition (INH)” value came to 22.4%.

Take `COc1ccc(C(=O)CCN2CCN(c3ccc([N+](=O)[O-])cc3)CC2)cc1`: the selectivity ratio in [5] was determined as 17.5; in series [6], 40.6; in [7], 50.4; in [10], 26.7; in [12], 20; in series [16], 187. Further, the results for the selectivity ratio in [19] and in series [20] were 18.6 and 15.7, respectively. The Activity in series [8] is recorded as less than 10%; in series [13], more than 10%; in series [17], less than 10%; in series [18] it was less than 10%. Besides, the outcome in series [9] and in series [14] was Active. Moreover, the IC50 in series [1] is 587 µM; in series [15], more than 100 µM; in series [2], 37.4 µM; in series [4] it was 33.6 µM. Besides, the outcome in [11] and in series [21] was inactive. In addition, in series [3], the “inhibition (INH)” value amounted to 72.9%.

For the compound `COc1ccc(C(=O)CCN2CCN(c3ccc(Cl)cc3)CC2)cc1`, the selectivity ratio in series [5] came out at 78.7; in series [6], 103; in [7] it was 89.6; in series [10], 47.8; in series [12] it was 82.4; in series [16], 76.1. In addition, the selectivity ratio came to 31.5 in series [19] and 40.9 in [20]. Also, the Activity was less than 10% in series [8]; 68% in series [9]; more than 10% in series [13]; 52% in series [14]; less than 10% in series [17]; less than 10% in series [18]. In addition, the half-inhibitory concentration (IC50) in [1] was determined as 300 µM; in [15], 100 µM; in series [2], 7.3 µM; in [4], 3.8 µM. The outcome in series [11] was Active. In series [3], the “inhibition (INH)” value is on record as 18%. Further, the outcome in series [21] was inactive.

For `COc1ccc(C(=O)CCN2CCN(c3ccc(F)cc3)CC2)cc1`, the selectivity ratio in series [5] stood at 34.6; in series [6] it was 47.4; in [7] it was 49.1; in series [10], 27.9; in series [12], 88.7; in [16], 39.9. Further, the selectivity ratio in series [19] stood at 40.2; in series [20], 30.2. Also, the Activity in [8] is given as less than 10%; in series [13], more than 10%; in [17] it was less than 10%; in series [18] it was less than 10%. Further, the outcome in [9] and in [14] was Active. Moreover, the half-maximal inhibitory concentration (IC50) in series [1] came to 55 µM; in [15], 146 µM; in series [2] it was 1.8 µM; in [4] it was 1.6 µM. The result in series [11] and in series [21] was inactive. Besides, the “inhibition (INH)” value in series [3] is 24.6%.

By IC50 is commonly meant the concentration that gives 50% inhibition.
